ChEMBL document CHEMBL1153285, “Synthesis and SAR of piperazinyl-N-phenylbenzamides as inhibitors of hepatitis C virus RNA replication in cell culture” (Bioorg Med Chem Lett, 2009)
The source made the active and inactive calls. No cut-off for these calls is given here.

Legend:
Hepatitis C virus = assay: Antiviral activity against HCV infected in human HUH7 cells assessed as inhibition of viral subgenomic RNA replication in presence of 10% fetal calf serum; assay type: functional, organism-based, Hepacivirus hominis; conditions: Huh-7
Summary of the method: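 Replication of subgenomic HCV RNA was measured in HUH-7 replicon cells using a modified Bartenschlager procedure. Results are reported as EC50 in µM.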

Hepacivirus hominis [1] = assay: Inhibition of helicase activity of HCV NS3/4A protease up to 10 uM
Summary of the method: (§1)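 Cell-free assays used purified protein, either the full-length NS3-4A complex or the separate protease and helicase domains. Compound was tested at concentrations up to 10 µM.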

Hepacivirus hominis [2] = assay: Inhibition of HCV NS5B deltaC21 polymerase
Summary of the method: (§2)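 Cell-free polymerase assays used purified NS5B in its ΔC55 and ΔC21 truncated forms.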

Hepacivirus hominis [3] = assay: Inhibition of HCV NS5B deltaC55 polymerase; summary of the method: as §2
Hepacivirus hominis [4] = assay: Inhibition of ATPase activity of HCV NS3/4A protease up to 10 uM; summary of the method: as §1

| SMILES | EC50 (Hepatitis C virus) [µM] | also measured |
| --- | --- | --- |
| CC(C)(C)OC(=O)N1CCN(c2ccc(C(=O)Nc3ccc(C#N)cc3)cc2)CC1 | 5.6 | – |
| CC(C)(C)OC(=O)N1CCN(c2ccc(C(=O)Nc3ccc(/C=C/c4ccc(O)cc4)cc3)cc2)CC1 | 0.14 | – |
| CC(C)(C)OC(=O)N1CCN(c2ccc(C(=O)N[C@H]3CC[C@H](O)CC3)cc2)CC1 | > 10 | – |
| CC(=O)Nc1ccc(NC(=O)c2ccc(N3CCN(C(=O)OC(C)(C)C)CC3)cc2)cc1 | > 10 | – |
| CC(C)(C)OC(=O)N1CCN(c2ccc(C(=O)Nc3cc[n+]([O-])cc3)cc2)CC1 | > 10 | – |
| CC(C)(C)OC(=O)N1CCC(c2ccc(C(=O)Nc3ccc(O)cc3)cc2)CC1 | 1.7 | – |
| CC(C)(C)OC(=O)N1CCN(c2ccc(C(=O)Nc3ccc(F)cc3)cc2)CC1 | > 10 | – |
| O=C(Nc1ccc(O)cc1)c1ccc(N2CCN(C(=O)Nc3ccccc3)CC2)cc1 | 19.6 | – |
| CC(C)(C)OC(=O)C1CCN(c2ccc(C(=O)Nc3ccc(O)cc3)cc2)CC1 | 1.6 | – |
| CC(C)(C)NC(=O)N1CCN(c2ccc(C(=O)Nc3ccc(O)cc3)cc2)CC1 | 0.47 | – |
| O=C(Nc1ccc(O)cc1)c1ccc(N2CCN(C(=O)Oc3ccccc3)CC2)cc1 | 4.1 | – |
| CC(C)(C)OC(=O)N1CCN(c2ccc(C(=O)Nc3cccc(Br)c3)cc2)CC1 | 0.58 | – |
| CN(C(=O)c1ccc(N2CCN(C(=O)OC(C)(C)C)CC2)cc1)c1ccc(O)cc1 | > 10 | – |
| CC(C)(C)OC(=O)N1CCN(c2ccc(C(=O)Nc3ccc(C(=O)c4ccccc4)cc3)cc2)CC1 | 0.69 | – |
| CC(C)(C)OC(=O)N1CCN(c2cccc(C(=O)Nc3ccc(O)cc3)c2)CC1 | > 10 | – |
| CC(C)(C)C(=O)N1CCN(c2ccc(C(=O)Nc3ccc(O)cc3)cc2)CC1 | 0.78 | – |
| CCOC(=O)N1CCN(c2ccc(C(=O)Nc3ccc(O)cc3)cc2)CC1 | 9.6 | – |
| CC(C)(C)OC(=O)N1CCN(c2ccc(C(=O)Nc3ccc(O)cc3)cc2)CC1 | 0.16 | Activity (Hepacivirus hominis [1]): inactive; Activity (Hepacivirus hominis [2]): inactive; Activity (Hepacivirus hominis [3]): inactive; Activity (Hepacivirus hominis [4]): inactive |
| O=C(Nc1ccc(O)cc1)c1ccc(N2CCN(C(=O)NCc3ccccc3)CC2)cc1 | 2.7 | – |
| CC(C)(C)OC(=O)N1CCN(c2ccc(C(=O)Nc3ccccc3)cc2)CC1 | > 10 | – |
| CN(CCNC(=O)OC(C)(C)C)c1ccc(C(=O)Nc2ccc(O)cc2)cc1 | > 10 | – |
| CN(C)c1ccc(NC(=O)c2ccc(N3CCN(C(=O)OC(C)(C)C)CC3)cc2)cc1 | > 10 | – |
| O=C(Nc1ccc(O)cc1)c1ccc(N2CCN(C(=O)OCc3ccccc3)CC2)cc1 | 0.55 | – |
